In ChEMBL document CHEMBL1132236, “Synthesis and pharmacology of the baclofen homologues 5-amino-4-(4-chlorophenyl)pentanoic acid and the R- and S-enantiomers of 5-amino-3-(4-chlorophenyl)pentanoic acid” (J Med Chem, 1999):
Calls of active or inactive are those of the source. The rule behind the calls is not given here.

How the values were obtained:
Cavia porcellus [1] = organism: Cavia porcellus; test: The compound was tested for inhibition of electrically evoked muscle contractions in isolated longitudinal guinea pig ileum muscle; type: functional
In short: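 Guinea pig ileum longitudinal muscle strips with myenteric plexus (Paton–Zar) held in Krebs-bicarbonate gassed 5% CO2/95% O2 at 37 °C. After 60 min equilibration, stimulated at 0.1 Hz, 5 ms, 100 V. Isometric contractions recorded, inhibition taken relative to maximal inhibition. EC50 fitted with Hill equation. 20–30 min recovery between curves. At least four preparations from two animals.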

GABA B receptor = GABA B receptor (Rattus norvegicus, UniProt O88871+Q9Z0U4); test: Displacement of [3H]GABA from Gamma-aminobutyric acid type B receptor; type: protein-complex assay
In short: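 Rat brain synaptic membranes (male Sprague-Dawley), washed repeatedly in 5 mM Tris-HCl pH 7.1. 0.5 mg protein incubated with 50 nM [3H]GABA plus 20 µM isoguvacine in 50 mM Tris-HCl pH 7.4 with 2.5 mM CaCl2, 45 min at 24 °C. GF/B filtration, scintillation counting.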

[2] = biological target: GABA-A receptor; anion channel; test: Inhibition of [3H]muscimol binding to Gamma-aminobutyric acid A (GABA-A) receptor of rat brain membranes; type: cell membranes, Membrane
In short: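 Male Sprague-Dawley rat brain synaptic membranes, washed repeatedly, resuspended at 1 mg/mL in 50 mM Tris-HCl pH 7.4. Incubated with 10 nM [3H]muscimol for 1 h at 20 °C, competitor 10^-10 to 10^-3 M. Nonspecific binding defined with 1 mM GABA. GF/B filtration, liquid scintillation counting.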

Cavia porcellus [3] = organism: Cavia porcellus; test: Sensitivity towards CGP-35348 in isolated longitudinal guinea pig ileum muscle; Sensitive; type: functional
Cavia porcellus [4] = organism: Cavia porcellus; test: Sensitivity towards CGP-35348 in isolated longitudinal guinea pig ileum muscle; sensitive; type: functional

Sequence of GABA B receptor (Q9Z0U4 whole entry): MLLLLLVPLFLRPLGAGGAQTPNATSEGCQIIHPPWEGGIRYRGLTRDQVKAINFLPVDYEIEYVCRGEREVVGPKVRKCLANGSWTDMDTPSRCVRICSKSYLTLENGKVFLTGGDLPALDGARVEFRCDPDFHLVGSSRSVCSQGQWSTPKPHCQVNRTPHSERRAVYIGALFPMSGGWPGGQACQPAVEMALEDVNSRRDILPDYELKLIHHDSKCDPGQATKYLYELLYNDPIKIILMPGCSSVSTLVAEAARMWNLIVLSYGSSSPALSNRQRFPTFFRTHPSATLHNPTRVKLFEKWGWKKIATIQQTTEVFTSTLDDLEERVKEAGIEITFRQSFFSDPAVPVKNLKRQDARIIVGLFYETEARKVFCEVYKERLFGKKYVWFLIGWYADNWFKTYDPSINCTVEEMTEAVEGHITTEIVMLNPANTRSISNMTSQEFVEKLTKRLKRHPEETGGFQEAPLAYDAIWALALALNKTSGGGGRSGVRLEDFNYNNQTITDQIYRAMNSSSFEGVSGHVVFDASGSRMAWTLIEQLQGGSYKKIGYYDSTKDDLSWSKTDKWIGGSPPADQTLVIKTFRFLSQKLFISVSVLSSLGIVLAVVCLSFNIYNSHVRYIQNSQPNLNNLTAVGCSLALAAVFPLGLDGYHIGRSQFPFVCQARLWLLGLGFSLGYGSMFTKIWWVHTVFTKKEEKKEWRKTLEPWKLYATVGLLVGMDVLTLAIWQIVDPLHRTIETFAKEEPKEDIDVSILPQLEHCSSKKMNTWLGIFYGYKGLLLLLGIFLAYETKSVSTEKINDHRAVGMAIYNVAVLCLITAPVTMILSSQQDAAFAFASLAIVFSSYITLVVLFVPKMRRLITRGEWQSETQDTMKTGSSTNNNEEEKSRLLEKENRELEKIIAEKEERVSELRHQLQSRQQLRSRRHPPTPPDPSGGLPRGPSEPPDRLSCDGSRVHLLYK
Sequence of GABA B receptor (O88871 whole entry): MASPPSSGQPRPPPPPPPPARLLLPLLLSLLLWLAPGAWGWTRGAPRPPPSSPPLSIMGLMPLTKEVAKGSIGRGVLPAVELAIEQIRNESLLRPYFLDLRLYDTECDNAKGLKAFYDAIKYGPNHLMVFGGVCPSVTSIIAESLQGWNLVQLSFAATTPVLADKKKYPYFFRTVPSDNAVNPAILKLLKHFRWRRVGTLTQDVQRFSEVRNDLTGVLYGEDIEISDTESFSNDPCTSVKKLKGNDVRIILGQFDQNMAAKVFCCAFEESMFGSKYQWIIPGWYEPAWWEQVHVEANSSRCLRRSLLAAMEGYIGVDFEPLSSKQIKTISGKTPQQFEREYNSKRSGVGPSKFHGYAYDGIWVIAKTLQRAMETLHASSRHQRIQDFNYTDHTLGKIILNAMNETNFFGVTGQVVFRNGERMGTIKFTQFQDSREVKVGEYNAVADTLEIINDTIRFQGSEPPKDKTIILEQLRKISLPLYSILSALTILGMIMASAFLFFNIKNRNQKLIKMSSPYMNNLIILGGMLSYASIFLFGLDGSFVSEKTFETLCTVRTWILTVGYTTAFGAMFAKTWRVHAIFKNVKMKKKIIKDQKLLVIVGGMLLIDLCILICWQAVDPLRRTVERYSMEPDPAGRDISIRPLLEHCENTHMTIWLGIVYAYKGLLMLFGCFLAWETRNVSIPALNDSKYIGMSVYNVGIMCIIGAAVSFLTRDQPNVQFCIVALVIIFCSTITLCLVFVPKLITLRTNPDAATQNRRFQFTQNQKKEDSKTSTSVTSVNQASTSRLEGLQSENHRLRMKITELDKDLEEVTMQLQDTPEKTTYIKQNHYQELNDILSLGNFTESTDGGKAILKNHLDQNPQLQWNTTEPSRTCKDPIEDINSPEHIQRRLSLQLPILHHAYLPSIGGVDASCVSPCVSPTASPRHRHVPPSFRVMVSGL

SMILES | EC50 (Cavia porcellus [1]) [µM] | IC50 (GABA B receptor) [µM] | IC50 [2] [µM] | Sensitivity (Cavia porcellus [3]) | Sensitivity (Cavia porcellus [4])
NCC[C@H](CC(=O)O)c1ccc(Cl)cc1 | 11 | 7.4 | > 100 | inactive | –
NCC[C@@H](CC(=O)O)c1ccc(Cl)cc1 | 310 | > 0.14 | > 100 | – | inactive
NC[C@@H](CC(=O)O)c1ccc(Cl)cc1 | 3300 | – | > 100 | – | –
NC[C@H](CC(=O)O)c1ccc(Cl)cc1 [ARBACLOFEN] | 11 | – | > 100 | Active | –
NCC(CCC(=O)O)c1ccc(Cl)cc1 (stereo unspecified) | > 3000 | > 0.14 | > 100 | – | –
